What was measured:
Mfd = molecular target: T1, Mfd (Escherichia coli, UniProt P30958); assay: Isothermal titration calorimetry; assay type: binding, E. coli; conditions: ITC, 25 °C; no inhibitor
T1 sequence (P30958 1-1148): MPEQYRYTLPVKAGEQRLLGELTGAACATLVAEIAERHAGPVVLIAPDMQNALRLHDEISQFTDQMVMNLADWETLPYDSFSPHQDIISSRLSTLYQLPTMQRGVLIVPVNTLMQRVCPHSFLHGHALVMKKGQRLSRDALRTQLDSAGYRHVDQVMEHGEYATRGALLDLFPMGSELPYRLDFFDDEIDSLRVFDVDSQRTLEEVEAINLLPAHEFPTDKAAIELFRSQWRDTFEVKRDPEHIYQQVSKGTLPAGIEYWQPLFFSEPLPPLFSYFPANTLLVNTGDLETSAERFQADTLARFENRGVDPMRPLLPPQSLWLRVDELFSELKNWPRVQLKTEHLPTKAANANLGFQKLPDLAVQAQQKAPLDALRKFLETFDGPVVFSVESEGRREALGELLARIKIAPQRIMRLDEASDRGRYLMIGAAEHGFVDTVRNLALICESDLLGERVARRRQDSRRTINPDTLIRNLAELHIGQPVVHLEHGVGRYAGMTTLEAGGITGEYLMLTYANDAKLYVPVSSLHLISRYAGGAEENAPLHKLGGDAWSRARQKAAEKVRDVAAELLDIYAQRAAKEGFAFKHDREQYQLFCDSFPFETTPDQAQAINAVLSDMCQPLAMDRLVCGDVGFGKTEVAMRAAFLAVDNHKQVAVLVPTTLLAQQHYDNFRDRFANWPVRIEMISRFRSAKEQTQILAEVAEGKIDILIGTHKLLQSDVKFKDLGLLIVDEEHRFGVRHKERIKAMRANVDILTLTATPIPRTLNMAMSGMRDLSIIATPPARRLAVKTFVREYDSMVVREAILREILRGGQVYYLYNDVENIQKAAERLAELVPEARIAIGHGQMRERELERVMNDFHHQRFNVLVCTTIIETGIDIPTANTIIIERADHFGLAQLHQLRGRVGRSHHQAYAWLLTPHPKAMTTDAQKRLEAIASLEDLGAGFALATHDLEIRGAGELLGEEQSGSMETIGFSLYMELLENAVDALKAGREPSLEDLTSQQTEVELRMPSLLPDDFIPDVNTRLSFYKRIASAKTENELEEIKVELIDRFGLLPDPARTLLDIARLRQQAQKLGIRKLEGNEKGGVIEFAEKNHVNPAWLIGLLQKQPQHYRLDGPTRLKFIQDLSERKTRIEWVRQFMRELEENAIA
In short: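 Full-length E. coli Mfd (20 µM) in 0.1 M Tris, 0.2 M NaCl, 4% DMSO, pH 8 at 25 °C. Titrated with 20 injections of 2.5 µL of 200 µM test compound at 300 s intervals. For the competition run, Mfd was preincubated with test compound, then ATP (200 µM) binding was measured. A = Ka/Kapp. Performed in triplicate.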

HeLa cells = assay: Cytotoxicity, CellTiter96 AQueous; assay type: cell-based, human; conditions: 1 h; MPN 10 and 100 µM, NM102 10 and 300 µM, NM102 nanoformulation 1.29 and 5.16 mM
In short: (§1)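 Cells grown in DMEM with 10% heat-inactivated FBS, 1 U/mL penicillin and 1 µg/mL streptomycin (37 °C, 5% CO2). At 70% confluency, trypsinised and seeded at 4 × 10^4 cells/well, then incubated overnight. Switched to antibiotic-free DMEM 2 h before assay. Exposed 1 h in HBSS with 10% DMSO or empty-nanoformulation controls. MTS reagent added for 1 h, A490 read. Reagent and compound backgrounds subtracted; normalised to untreated cells.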

Vero cells = assay: Cytotoxicity, CellTiter96 AQueous; assay type: cell-based, monkey; conditions: 1 h; MPN 10 and 100 µM, NM102 10 and 300 µM, NM102 nanoformulation 1.29 and 5.16 mM
In short: as §1

K. pneumoniae ALE = assay: Mouse lung infection, CFU in lung at 24 h; assay type: in vivo; conditions: MPN 10 mg/kg i.p.
In short: (§2)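 Nine-week-old female C57BL/6J mice were anaesthetized with ketamine (79 mg/kg) and xylazine (9 mg/kg) i.p. Infected intranasally with 1 × 10^7 CFU in 20 µL PBS from late-exponential cultures. MPN was given at 10 mg/kg i.p. At 24 h mice were killed and the left lung homogenized in PBS. Lung CFU were counted by serial dilution on LB agar and expressed as log CFU per gram.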

[1] = system: K. pneumoniae ATCC 700603 wt; assay: Mouse lung infection, CFU in lung at 24 h; assay type: in vivo; conditions: MPN 10 mg/kg i.p.
In short: as §2

K. pneumoniae ∆mfd = assay: Mouse lung infection, CFU in lung at 24 h, ∆mfd mutant; assay type: in vivo; conditions: NF-NM102 6 mg/kg or MPN 10 mg/kg i.p.
P. aeruginosa CIP27853 = assay: Mouse lung infection, CFU in lung at 24 h; assay type: in vivo; conditions: MPN at 10 mg/ml, i.p.

SMILES	Kd (Mfd)	cytotoxicity (HeLa cells)	cytotoxicity (Vero cells)	effect on bacterial load in the lung (K. pneumoniae ALE)	reduction of the bacterial load [1]	effect on bacterial burden of the ∆mfd mutant (K. pneumoniae ∆mfd)	decrease of bacterial load (P. aeruginosa CIP27853)
Nc1ncnc2c1ncn2[C@@H]1O[C@H](COP(=O)(O)OP(=O)(O)OP(=O)(O)O)[C@@H](O)[C@H]1O [ATP]	145 ± 9 µM						
C[C@@H](O)[C@H]1C(=O)N2C(C(=O)O)=C(S[C@@H]3CN[C@H](C(=O)N(C)C)C3)[C@H](C)[C@H]12 [MPN, meropenem]		no toxicity	induced cytotoxicity	no significant effect	93%	inhibited	26 times
